Experiments:
Type in all cases: ADME, organism-based
[1] = Drug level in pediatric patient cerebrospinal fluid with gram-negative bacterial infection before initiation of 16 mg/kg/day, iv administered every 8 hrs for 93 days by LS/MS/MS analysis; design: route intravenous; conditions: human, in vivo
How it was run: (§1)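 Trough sampling: blood was drawn immediately before the 20-min IV CMS infusion (every 8 h), and CSF was taken from EVD systems within 1 h before infusion. Samples were stored at −80°C and analysed by LC-MS-MS for colistin, and for CMS via acid hydrolysis with subtraction. CSF was diluted 1:1 with serum. Values are means of two days.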

[2] = Drug level in pediatric patient cerebrospinal fluid with gram-negative bacterial infection before initiation of 16 mg/kg/day, iv administered every 8 hrs for 51 days by LS/MS/MS analysis; design: route intravenous; conditions: human, in vivo; how it was run: as §1
[3] = Drug level in pediatric patient cerebrospinal fluid with gram-negative bacterial infection before initiation of 18 mg/kg/day, iv administered every 8 hrs for 42 days by LS/MS/MS analysis; design: route intravenous; conditions: human, in vivo; how it was run: as §1
[4] = Drug level in pediatric patient cerebrospinal fluid with gram-negative bacterial infection at 4.8 mg/kg/day, iv administered every 8 hrs for 7 days measured after 30 mins by LS/MS/MS analysis; design: route intravenous; conditions: human, in vivo, 0.5 h
How it was run: (§2)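 CMS was given by 20-min IV infusion in saline every 8 h, and CSF was taken from EVD systems after the end of infusion. The CSF–serum 1:1 mix was treated with 1 M H2SO4 for 15–20 min, then 1 M NaOH, then acetonitrile with 0.1% TFA. CMS was calculated as colistin after hydrolysis minus colistin before hydrolysis, by LC-MS-MS, with CMS controls of 0.25–18.5 μg/ml. Values are means of two days; course 1 was sampled once.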

[5] = Drug level in pediatric patient cerebrospinal fluid with gram-negative bacterial infection at 10.4 mg/kg/day, iv administered every 8 hrs for 46 days measured after 30 mins by LS/MS/MS analysis; design: route intravenous; conditions: human, in vivo, 0.5 h; how it was run: as §2
[6] = Drug level in pediatric patient cerebrospinal fluid with gram-negative bacterial infection at 16 mg/kg/day, iv administered every 8 hrs for 93 days measured after 30 mins by LS/MS/MS analysis; design: route intravenous; conditions: human, in vivo, 0.5 h; how it was run: as §2
[7] = Drug level in pediatric patient cerebrospinal fluid with gram-negative bacterial infection at 16 mg/kg/day, iv administered every 8 hrs for 51 days measured after 30 mins by LS/MS/MS analysis; design: route intravenous; conditions: human, in vivo, 0.5 h; how it was run: as §2
[8] = Drug level in pediatric patient cerebrospinal fluid with gram-negative bacterial infection at 18 mg/kg/day, iv administered every 8 hrs for 42 days measured after 30 mins by LS/MS/MS analysis; design: route intravenous; conditions: human, in vivo, 0.5 h; how it was run: as §2
[9] = Ratio of drug level in cerebrospinal fluid to Serum of pediatric patient with gram-negative bacterial infection before initiation of 4.8 mg/kg/day, iv administered every 8 hrs for 7 days by LS/MS/MS analysis; design: route intravenous; conditions: human, csf
How it was run: (§3)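 Percentages are the ratio of mean CSF concentration to mean serum concentration from paired samples. Blood was drawn immediately before and 30 min after the 20-min IV CMS infusion (every 8 h); CSF came from EVD systems concurrently. Both were measured by LC-MS-MS, for colistin directly and for CMS after acid hydrolysis. Pairs were repeated on two days.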

[10] = Ratio of drug level in cerebrospinal fluid to Serum of pediatric patient with gram-negative bacterial infection before initiation of 10.4 mg/kg/day, iv administered every 8 hrs for 46 days by LS/MS/MS analysis; design: route intravenous; conditions: human, csf; how it was run: as §3
[11] = Ratio of drug level in cerebrospinal fluid to Serum of pediatric patient with gram-negative bacterial infection before initiation of 16 mg/kg/day, iv administered every 8 hrs for 93 days by LS/MS/MS analysis; design: route intravenous; conditions: human, csf; how it was run: as §3
[12] = Ratio of drug level in cerebrospinal fluid to Serum of pediatric patient with gram-negative bacterial infection before initiation of 16 mg/kg/day, iv administered every 8 hrs for 51 days by LS/MS/MS analysis; design: route intravenous; conditions: human, csf; how it was run: as §3
[13] = Ratio of drug level in cerebrospinal fluid to Serum of pediatric patient with gram-negative bacterial infection before initiation of 18 mg/kg/day, iv administered every 8 hrs for 42 days by LS/MS/MS analysis; design: route intravenous; conditions: human, csf; how it was run: as §3
[14] = Ratio of drug level in cerebrospinal fluid to Serum of pediatric patient with gram-negative bacterial infection assessed as Colistin level at 4.8 mg/kg/day, iv administered every 8 hrs for 7 days by LS/MS/MS analysis; design: route intravenous; conditions: human, csf; how it was run: as §3
[15] = Ratio of drug level in cerebrospinal fluid to Serum of pediatric patient with gram-negative bacterial infection assessed as Colistin level at 10.4 mg/kg/day, iv administered every 8 hrs for 46 days by LS/MS/MS analysis; design: route intravenous; conditions: human, csf; how it was run: as §3
[16] = Ratio of drug level in cerebrospinal fluid to Serum of pediatric patient with gram-negative bacterial infection assessed as Colistin level at16 mg/kg/day, iv administered every 8 hrs for 93 days by LS/MS/MS analysis; conditions: human, csf; how it was run: as §3
[17] = Ratio of drug level in cerebrospinal fluid to Serum of pediatric patient with gram-negative bacterial infection assessed as Colistin level at 16 mg/kg/day, iv administered every 8 hrs for 51 days by LS/MS/MS analysis; design: route intravenous; conditions: human, csf; how it was run: as §3
[18] = Ratio of drug level in cerebrospinal fluid to Serum of pediatric patient with gram-negative bacterial infection assessed as Colistin level at 18 mg/kg/day, iv administered every 8 hrs for 42 days by LS/MS/MS analysis; design: route intravenous; conditions: human, csf; how it was run: as §3
[19] = Ratio of drug level in cerebrospinal fluid to Serum of pediatric patient with gram-negative bacterial infection at 4.8 mg/kg/day, iv administered every 8 hrs for 7 days by LS/MS/MS analysis; design: route intravenous; conditions: human, csf; how it was run: as §3
[20] = Ratio of drug level in cerebrospinal fluid to Serum of pediatric patient with gram-negative bacterial infection at 10.4 mg/kg/day, iv administered every 8 hrs for 46 days by LS/MS/MS analysis; design: route intravenous; conditions: human, csf; how it was run: as §3
[21] = Ratio of drug level in cerebrospinal fluid to Serum of pediatric patient with gram-negative bacterial infection at 16 mg/kg/day, iv administered every 8 hrs for 93 days by LS/MS/MS analysis; design: route intravenous; conditions: human, csf; how it was run: as §3
[22] = Ratio of drug level in cerebrospinal fluid to Serum of pediatric patient with gram-negative bacterial infection at 16 mg/kg/day, iv administered every 8 hrs for 51 days by LS/MS/MS analysis; design: route intravenous; conditions: human, csf; how it was run: as §3
[23] = Ratio of drug level in cerebrospinal fluid to Serum of pediatric patient with gram-negative bacterial infection at 18 mg/kg/day, iv administered every 8 hrs for 42 days by LS/MS/MS analysis; design: route intravenous; conditions: human, csf; how it was run: as §3

For COLISTIN, the Drug uptake [1] was 0.38 µg/mL, the Drug uptake [2] was 0.09 µg/mL and the Drug uptake [3] was 0.04 µg/mL. It also gave a Drug uptake [4] of 0.06 µg/mL, a Drug uptake [5] of 0.02 µg/mL and a Drug uptake [6] of 0.26 µg/mL. The Drug uptake [7] was 0.09 µg/mL, the Drug uptake [8] was 0.03 µg/mL and the Ratio [9] was 20.6%. For the same sequence, the Ratio [10] was 3.1%, the Ratio [11] was 50.9% and the Ratio [12] was 9.9%. The Ratio [13] was 0.6%, the Ratio [14] was 19.3% and the Ratio [15] was 3.4%. For the same sequence, the Ratio [16] was 34.8%, the Ratio [17] was 7.2% and the Ratio [18] was 3.2%. It also gave a Ratio [19] of 2%, a Ratio [20] of 0.2% and a Ratio [21] of 3.1%. The Ratio [22] was 0.9% and the Ratio [23] was 0.4%.
